Assay results reported in ChEMBL document CHEMBL1126798, “Keto/enol epoxy steroids: a new structural class of HIV-1 Tat inhibitors” (J Med Chem, 1993).

Experiments:
[1] = Therapeutic index against HIV-1 whole cell assay was determined, expressed as the ratio of IC50s of cell cytotoxicity to that of HIV replication; conditions: human immunodeficiency virus 1, HIV-1 whole cell assay; read-out: Therapeutic index
Procedure, shortened: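 Cytotoxicity: uninfected H9 cells incubated 5 days with the same compound concentrations as the antiviral assay, viable cells counted by trypan blue exclusion. Ratio taken of the cytotoxic IC50 to the IC50 for HIV IIIB replication (p24 ELISA, 5 days, medium and compound renewed day 3).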

H9 = experiment: Inhibition of HIV-1 replication in H9 cells infected with three different concentrations of HIV IIIB strain; assay type: functional, cell-based; conditions: Homo sapiens
Procedure, shortened: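 H9 cells infected at three HIV IIIB inoculum levels, then exposed to 3-5 compound concentrations for 5 days. Fresh media and compound replaced on day 3. p24 antigen in culture media measured by ELISA on the final day, mean OD with n = 4 per dose. IC50 found for at least two viral doses, over 3-5 individual assays.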

Protein Tat = target: T1, Protein Tat (Human immunodeficiency virus type 1 group M subtype B (isolate PCV12)(HIV-1), UniProt P04326); experiment: Inhibition of HIV-1 nuclear regulatory protein Tat; set-up: species or system Human immunodeficiency virus type 1 (CLONE 12)
T1 sequence (P04326 whole entry): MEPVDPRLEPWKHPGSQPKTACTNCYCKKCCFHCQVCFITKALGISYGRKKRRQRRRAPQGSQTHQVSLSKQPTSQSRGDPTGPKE
Procedure, shortened: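 SW480 cells co-transfected with an HIV-1 LTR-driven CAT reporter plasmid and an SV40 promoter-driven Tat plasmid. Cells incubated with dose-ranged compound for 48 h. Tat-induced expression read out as CAT enzyme activity. IC50 and 95% confidence intervals taken from percent-inhibition dose-response curves over 3-5 runs. Counter-screen used an SV40 promoter-driven CAT plasmid (Tat-independent).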

Compound | selectivity ratio [1] | IC50 (H9) [nM] | IC50 (Protein Tat) [µM]
C[C@]12CCC3C(CC[C@]45OC4C(O)=C(C(N)=O)C[C@]35C)C1CC[C@@H]2O (stereo not given in full) | 6.5 | 1200 | 14.3
CC(=O)O[C@H]1CCC2C3CC[C@]45O[C@H]4C(O)=C(C(N)=O)C[C@]5(C)C3CC[C@@]21C (stereo not given in full) | 1.6 | 2400 | 2.6
CC(=O)O[C@H]1CC[C@H]2[C@@H]3CC[C@]45OC4C(=O)C(S(C)(=O)=O)C[C@]5(C)[C@H]3CC[C@]12C (stereo not given in full) | 4.3 | 300 | 2.6
C[C@]12CC[C@H]3[C@@H](CC[C@]45OC4C(=O)C(S(C)(=O)=O)C[C@]35C)[C@@H]1CC[C@@H]2O (stereo not given in full) | 3.9 | 1400 | 8.4
O=C1CN=C(c2ccc[nH]2)c2cc(Cl)ccc2N1 | 5.9 | 600 | 4
